Experiment [1] in a line: Cytotoxicity against human KB3-1 cells after MTT assay. Type of experiment: functional, cell-based. The conditions noted are these: KB 3-1. The gist of the method: (§1)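 IC50 after continuous 4-day exposure to varying drug concentrations, with MTT read at the end of day 4. A drug-free control was included. At least two runs, each in six replicate wells.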
In general terms: Formazan colour is commonly taken as a measure of viable cells.

Experiment [2] is described as follows: Cytotoxicity against camptothecin-resistant human CPT-K5 cells after MTT assay. Type of experiment: functional, cell-based. The gist of the method:
(§2)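 Suspension cultures at 37 °C, 5% CO2, in RPMI with 10% heat-inactivated FBS, 2 mM L-glutamine, penicillin and streptomycin. Continuous 4-day exposure to a range of drug concentrations, then MTT read-out to give IC50. Drug-free control included. At least two runs, six replicate wells each.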

Experiment [3] in a line: Cytotoxicity against human RPMI8402 cells after MTT assay. To be noted: RPMI 8402. Type of experiment: functional, cell-based. In outline: as §2
The subject of experiment [4] is MDA-MB-435 (Homo sapiens). As to the kind of experiment: Antitumor activity against human MDA-MB-435 cells xenografted in NCR/NU NU mouse assessed as tumor volume measured on day 42 initially dosed at 1.5 mg/kg, ip qd x 3/5 days schedule. The conditions noted are these: route intraperitoneal. (In xenograft studies the graft and the host belong to different species.)

Experiment [5] deals with MDA-MB-435 (Homo sapiens). Kind of experiment: Antitumor activity against human MDA-MB-435 cells xenografted in NCR/NU NU mouse assessed as tumor volume measured on day 49 initially dosed at 1.5 mg/kg, ip qd x 3/5 days schedule. The conditions noted are these: route intraperitoneal.
For experiment [6], the target named is T1, DNA topoisomerase 1 (Homo sapiens) (UniProt P11387).
T1 sequence (whole entry): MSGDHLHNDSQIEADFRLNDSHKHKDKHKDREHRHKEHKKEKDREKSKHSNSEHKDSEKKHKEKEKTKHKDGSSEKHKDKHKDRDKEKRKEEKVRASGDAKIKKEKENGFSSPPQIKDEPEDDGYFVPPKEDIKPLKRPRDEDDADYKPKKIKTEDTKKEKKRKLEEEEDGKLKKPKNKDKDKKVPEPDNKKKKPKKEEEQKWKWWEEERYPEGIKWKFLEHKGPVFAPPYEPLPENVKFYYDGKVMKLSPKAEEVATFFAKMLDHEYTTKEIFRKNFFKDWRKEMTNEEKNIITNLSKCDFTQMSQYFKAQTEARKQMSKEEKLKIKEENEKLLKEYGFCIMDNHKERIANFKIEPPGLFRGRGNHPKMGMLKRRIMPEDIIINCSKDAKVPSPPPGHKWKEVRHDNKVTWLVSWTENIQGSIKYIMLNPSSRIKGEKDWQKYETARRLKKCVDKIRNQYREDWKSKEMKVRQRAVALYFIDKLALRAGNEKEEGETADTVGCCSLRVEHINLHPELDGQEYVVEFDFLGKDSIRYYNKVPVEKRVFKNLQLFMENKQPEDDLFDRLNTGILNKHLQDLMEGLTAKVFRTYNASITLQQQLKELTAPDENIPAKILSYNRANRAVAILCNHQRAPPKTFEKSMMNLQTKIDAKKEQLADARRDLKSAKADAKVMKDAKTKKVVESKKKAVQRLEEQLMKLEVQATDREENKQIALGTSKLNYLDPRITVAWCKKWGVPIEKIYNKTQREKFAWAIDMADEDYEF
Kind of experiment: Inhibition of human topoisomerase 1 mediated DNA cleavage assessed as effective drug concentration causing 10% YepG plasmid cleavage relative to camptothecin. To be noted: in the assay text read “relative to topotecan” for “relative to camptothecin”. The gist of the method: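 Stopped with SDS and proteinase K, 1 h at 37 °C. Alkali-denatured with NaOH/EDTA/sucrose/bromophenol blue, then run on neutral agarose gel.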

The test system of experiment [7] is MDA-MB-435 (Homo sapiens). Kind of experiment: Antitumor activity against human MDA-MB-435 cells xenografted in NCR/NU NU mouse assessed as tumor volume measured on day 21 initially dosed at 1.5 mg/kg, ip qd x 3/5 days schedule. To be noted: route intraperitoneal.
Experiment [8] can be described thus: Cytotoxicity against camptothecin-resistant and TOP1 deficient mouse P388/CPT45 cells after MTT assay. Format: functional, cell-based. The conditions noted are these: P388CPT45. In outline:
as §2

For experiment [9], the system named is MDA-MB-435 (Homo sapiens). As to the kind of experiment: Antitumor activity against human MDA-MB-435 cells xenografted in NCR/NU NU mouse assessed as tumor volume measured on day 35 initially dosed at 1.5 mg/kg, ip qd x 3/5 days schedule. The conditions noted are these: route intraperitoneal.
Experiment [10] can be described thus: Cytotoxicity against multidrug resistant human KBH5.0 cells overexpressing BCRP after MTT assay. The conditions noted are these: KBH5.0 cell. Type of experiment: functional, cell-based. In outline: as §1
Experiment [11] deals with MDA-MB-435 (Homo sapiens). Kind of experiment: Antitumor activity against human MDA-MB-435 cells xenografted in NCR/NU NU mouse assessed as tumor volume measured on day 28 initially dosed at 1.5 mg/kg, ip qd x 3/5 days schedule. The conditions noted are these: route intraperitoneal.
A further experiment deals with MDA-MB-435 (human). As to the kind of experiment: Antitumor activity against human MDA-MB-435 cells xenografted in NCR/NU NU mouse assessed as tumor volume measured on day 7 initially dosed at 1.5 mg/kg, ip qd x 3/5 days schedule. To be noted: route intraperitoneal.
Experiment [12] can be described thus: Cytotoxicity against multidrug resistant human KBV-1 cells overexpressing MDR1 after MTT assay. Format: functional, cell-based. The conditions noted are these: KB-V1. The gist of the method:
as §1

For experiment [13], the system named is MDA-MB-435 (Homo sapiens). Kind of experiment: Antitumor activity against human MDA-MB-435 cells xenografted in NCR/NU NU mouse assessed as tumor volume measured on day 14 initially dosed at 1.5 mg/kg, ip qd x 3/5 days schedule. To be noted: route intraperitoneal.

pIC50: −log10 of the molar value.

One may read the pIC50 as the IC50 on a negative log10 scale, so that one unit is a factor of ten. Low values mean a high IC50, high ones a low IC50. `COc1cc2c(=O)n(CCN(C)C)c3c4cc5c(cc4ncc3c2cc1OC)OCO5`: the pIC50 in experiment [1] is 8.30; in experiment [2] it was 6.05; in experiment [3], 8.70; in experiment [8], 6.64; in [10], 8.22; in [12] it was 8.30. Besides, the Activity in experiment [4] stood at 189 mm³; in [5], 242 mm3; in experiment [6], 0.3; in experiment [7], 145 mm³; in experiment [9] it was 175 mm³; in [11], 158 mm³. For the same molecule, the Activity with MDA-MB-435 (human) was determined as 120 mm3; in [13], 123 mm³.

These data come from ChEMBL document CHEMBL1142488, “Synthesis of N-substituted 5-[2-(N-alkylamino)ethyl]dibenzo[c,h][1,6]naphthyridines as novel topoisomerase I-targeting antitumor agents” (Bioorg Med Chem, 2008).
